Assay results: PubChem BioAssay
Records with an inconclusive call do not appear. Active and inactive are the calls of the source.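 Rule for the calls, unless noted: active = viability increase at or above a cutoff of the median across tested compounds plus 3 SD (cut at about 8.5% in these data, passing the limit was not always enough); inconclusive = some gains above the cutoff, reason not given; inactive = the rest.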

What was measured:
[1] = OD615 S. cerevisiae growth inhibition, permissive medium, pilot counter-assay, permissive growth control for S. cerevisiae lifespan shortening project (AID 705;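 active = growth inhibition above 25% in both replicates, a cutoff set 3 SD above the mean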); details: OD615, 24 h, at 10 µM, stronger effect = higher value
Outline: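 assay system = Saccharomyces cerevisiae strain carrying genetically modified DeaD replicative-lifespan system | medium = SC raffinose/galactose permissive medium | dosing = 10 µM single dose, 0.25% DMSO | schedule = 24 h compound exposure at 30 °C after 4 h pre-growth | measured by = OD at 615 nm | read-out basis = growth inhibition from lowered OD615 after 24 h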

[2] = Restrictive medium S. cerevisiae growth inhibition, OD615, pilot screen of yeast lifespan reduction project, restrictive growth control (AID 706;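 active = growth inhibition above a set limit, 3 SD over mean compound inhibition, in both replicates, cut at about 43% in these data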;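 note: modified DeaD lifespan yeast strain shifted to restrictive glucose medium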); details: OD615, 48 h, at 10 µM, stronger effect = higher value
Outline: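 Buffer or medium: CSMM-D glucose medium. Material: genetically modified Saccharomyces cerevisiae, DeaD replicative lifespan assay strain. Times: 48 h compound exposure at 30 °C. Measured by: optical density at 615 nm.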

[3] = viability gain of MRP-1-high H69AR cells under doxorubicin, pilot screen, MRP-1 activator project, CellTiter-Glo, duplicate (AID 807); details: H69AR viability with doxorubicin, CellTiter-Glo luminescence; at 10 µM; stronger effect = higher value;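 note: compound pretreatment 18-22 h then 72 h combined with doxorubicin; 0% = doxorubicin alone and 100% = vehicle without doxorubicin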
[4] = growth suppression of beta-catenin knockout HCT116, pilot screen, human colon tumor cells (AID 823;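 active = cell viability at or below a set limit in both duplicate runs, the limit being the all-compound median minus 4 SD, cut at about 23% in these data, passing the limit was not always enough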;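 note: 0% = wells killed by 20 µM Hyamine and 100% = untreated DMSO cell wells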); details: CellTiter-Glo, 60 h, at 10 µM, stronger effect = lower value
[5] = growth suppression of PTEN-deleted HCT116, pilot screen, cell-based, HCT116 clonal line, CellTiter-Glo (AID 824;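 active = viability at or below 27.92% in each of two runs, the all-compound median minus 4 SD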;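 note: 0% = 20 µM Hyamine control and 100% = vehicle cell control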); details: 60 h, at 10 µM, stronger effect = lower value
[6] = inhibitors of the yeast RAM network, pilot screen, dse1pr::URA3 reporter, 5-FOA selection (AID 869;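 active = inhibition over a set limit, the all-compound mean plus 3 SD, in both replicate runs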;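 note: 0% = DMSO wells with no growth and 100% = 10 µM 1-NA-PP1 with full growth; RAM network block rescues cells from 5-FOA so hits raise OD615 growth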); details: S. cerevisiae dse1pr::URA3 5-FOA growth, OD615, 2 d; at 10 µM; stronger effect = higher value; strain carries analog-sensitive mutant Cbk1 kinase
[7] = RAM signaling pathway blockade in yeast – S. cerevisiae, Pdr1DBD-CYC8 efflux-inhibited sensitized strain, primary screen (AID 1298;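 active = RAM network inhibition above 8.4% in each of two replicates, 3 SD over the compound average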;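 note: 0% = DMSO untreated cells without growth and 100% = 10 µM 1-NA-PP1 full growth; higher means more yeast growth rescued from 5-FOA killing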); details: S. cerevisiae cbk1-as DSE1-URA3 strain, 5-FOA growth OD615, 2 d; at 50 µM; stronger effect = higher value

Cc1cnc(C(=O)OCC(=O)Nc2cc(Cl)cc(Cl)c2)cn1
inactive: growth inhibition [1] -14.2% | growth inhibition [2] -9.38% | viability increase [3] -5.97% | viability [4] 96.7% | viability [5] 88.5% | inhibition [6] 1.13% | RAM network inhibition [7] 5.88%

CCCN1CCN(C(=O)CCCn2c(C)c3cnn(-c4ccccc4)c(=O)c3c2C)CC1
inactive: growth inhibition [1] -10.1% | growth inhibition [2] -6.09% | viability increase [3] -2.94% | viability [4] 102% | viability [5] 105% | inhibition [6] -0.215% | RAM network inhibition [7] 3.77%

CC(=O)N1CSCC1C(=O)N1CCN(c2ccc(N3CCOCC3)nn2)CC1 (configuration not stated)
inactive: growth inhibition [1] 5.2% | growth inhibition [2] 12.4% | viability increase [3] -0.66% | viability [4] 103% | viability [5] 95.1% | inhibition [6] 1.55% | RAM network inhibition [7] 0.26%

Cc1cccc(NC(=O)CN2CCN(CC(=O)Nc3cccc(C)c3)CC2)c1
inactive: growth inhibition [1] -14.3% | growth inhibition [2] -10% | viability increase [3] -4.48% | viability [4] 90.1% | viability [5] 98% | inhibition [6] 0.165% | RAM network inhibition [7] 2.17%

NC(=O)CSc1nnc(-c2ccncc2)n1-c1ccc(Cl)cc1
inactive: growth inhibition [1] -5.39% | growth inhibition [2] 0.11% | viability increase [3] -1.78% | viability [4] 97.7% | viability [5] 94.1% | inhibition [6] 0.785% | RAM network inhibition [7] 1.57%

CCc1nn(CC(=O)NCCCN2CCCC2=O)c(=O)c2cc3sccc3n12
inactive: growth inhibition [1] -8.81% | growth inhibition [2] -16.4% | viability increase [3] -2.31% | viability [4] 112% | viability [5] 108% | inhibition [6] 1.91% | RAM network inhibition [7] 0.36%

CN(C)Cc1c(O)ccc2occ(C(O)c3ccccc3)c12 (configuration not stated)
inactive: growth inhibition [1] -13.2% | growth inhibition [2] -4.58% | viability increase [3] -3.71% | viability [4] 77.2% | viability [5] 82.5% | inhibition [6] 1.07% | RAM network inhibition [7] 4.33%

CCc1cc(C(=O)COc2ccccc2F)c(O)cc1O
inactive: growth inhibition [1] -11.9% | growth inhibition [2] 11.9% | viability increase [3] -2.43% | viability [4] 96.1% | viability [5] 99.5% | inhibition [6] -0.155% | RAM network inhibition [7] -0.21%

c1ccc2c(c1)ncc1cccn12
inactive: growth inhibition [1] -16.6% | growth inhibition [2] -12.8% | viability increase [3] -5.24% | viability [4] 104% | viability [5] 89% | inhibition [6] 2.58% | RAM network inhibition [7] 5.07%

Cc1cccc(NC(=O)c2cccnc2)c1
inactive: growth inhibition [1] -3.06% | growth inhibition [2] 4.14% | viability increase [3] 1.56% | viability [4] 97.2% | viability [5] 96.5% | inhibition [6] 0.405% | RAM network inhibition [7] 5.69%

C=CCOc1cccc(C2C(C(=O)c3ccco3)=C(O)C(=O)N2CCN2CCOCC2)c1 (configuration not stated)
inactive: growth inhibition [1] -9.71% | growth inhibition [2] -10.5% | viability increase [3] -2.85% | viability [4] 94.1% | viability [5] 93.2% | inhibition [6] 0.795% | RAM network inhibition [7] -0.11%

C=CCOC(=O)COc1ccc2c(C)c(C)c(=O)oc2c1
inactive: growth inhibition [1] -17.9% | growth inhibition [2] -6.88% | viability increase [3] 0.26% | viability [4] 96.6% | viability [5] 95.9% | inhibition [6] 0.765% | RAM network inhibition [7] 4.38%

CCC1(C(=O)O)NC(c2cc(OC)ccc2O)C2C(=O)N(Cc3ccccc3)C(=O)C21 (configuration not stated)
inactive: growth inhibition [1] 2.51% | growth inhibition [2] -7.93% | viability increase [3] -0.32% | viability [4] 102% | viability [5] 99.8% | inhibition [6] 0.37% | RAM network inhibition [7] 1.51%

Cc1ccc(C(=O)NCCn2cc(SCC(=O)Nc3nnc(C)s3)c3ccccc32)cc1
inactive: growth inhibition [1] 5.58% | growth inhibition [2] 24.1% | viability increase [3] 2.91% | viability [4] 62.5% | viability [5] 81.3% | inhibition [6] 1.07% | RAM network inhibition [7] 0.63%

COc1cccc(-c2nc(CS(=O)(=O)CC(=O)NCCC(C)C)c(C)o2)c1
inactive: growth inhibition [1] 3.72% | growth inhibition [2] 7.53% | viability increase [3] 0.8% | viability [4] 94% | viability [5] 89.1% | inhibition [6] 0.36% | RAM network inhibition [7] 1.13%

N#Cc1ccc(NC(=O)Nc2ccc(Cl)cc2)cc1
inactive: growth inhibition [1] 3.13% | growth inhibition [2] -4.69% | viability increase [3] -7.91% | inhibition [6] 1.34% | RAM network inhibition [7] 1.44%
active: viability [4] 6.71% | viability [5] 7.35%

O=C1c2oc3ccc(F)cc3c(=O)c2C(c2ccc(F)cc2)N1CCCN1CCOCC1 (configuration not stated)
inactive: growth inhibition [1] -1.14% | growth inhibition [2] 6.59% | viability increase [3] 0.11% | viability [4] 106% | viability [5] 97.5% | inhibition [6] 1.92% | RAM network inhibition [7] -0.47%

COC(=O)C1(C)NC(=O)c2ccccc2N1 (configuration not stated)
inactive: growth inhibition [1] -6.57% | growth inhibition [2] -7.71% | viability increase [3] -0.86% | viability [4] 102% | viability [5] 99.2% | inhibition [6] 0.47% | RAM network inhibition [7] 5.23%

Cc1ccccc1OCC(O)Cn1c(NCCN(C)C)nc2c1c(=O)n(C)c(=O)n2C (configuration not stated)
inactive: growth inhibition [1] -13.3% | growth inhibition [2] 2.24% | viability increase [3] -1.92% | viability [4] 93.5% | viability [5] 99.4% | inhibition [6] 2.01% | RAM network inhibition [7] 1.15%

Cc1ccccc1Cn1c(CN2CCN(C(=O)c3ccco3)CC2)nc2c1c(=O)n(C)c(=O)n2C
inactive: growth inhibition [1] 1.26% | growth inhibition [2] -4.52% | viability increase [3] -4.75% | viability [4] 94.1% | viability [5] 95.7% | inhibition [6] 0.335% | RAM network inhibition [7] 1.2%

O=C1CN(C(=O)c2ccc(Br)o2)C(c2ccccc2)c2cc(F)ccc2N1 (configuration not stated)
inactive: growth inhibition [1] -12.5% | growth inhibition [2] -28% | viability increase [3] -5.91% | viability [4] 84.9% | viability [5] 78.7% | inhibition [6] 1.08% | RAM network inhibition [7] 2.36%

CCOCCOC(=O)C1=C(C)N(C)C(=O)NC1c1ccccc1Cl (configuration not stated)
inactive: growth inhibition [1] 1.35% | growth inhibition [2] -7.18% | viability increase [3] -1.78% | viability [4] 101% | viability [5] 99.8% | inhibition [6] 0.375% | RAM network inhibition [7] 0.57%

Nc1ccc(-c2nc3ccccc3[nH]2)cc1
inactive: growth inhibition [1] -6.98% | growth inhibition [2] -10.1% | viability increase [3] -3.12% | viability [4] 97.3% | viability [5] 87.8% | inhibition [6] 2.31% | RAM network inhibition [7] 4.57%

COc1cc(NC(=O)c2cc(C(C)C)on2)cc(OC)c1OC
inactive: growth inhibition [1] -12.3% | growth inhibition [2] 14.9% | viability increase [3] -1.85% | viability [4] 95.2% | viability [5] 94.5% | inhibition [6] -0.755% | RAM network inhibition [7] -0.99%

CCOC(=O)C1CCN(C(=O)CN(c2ccc(OC)c(OC)c2)S(=O)(=O)c2ccccc2)CC1
inactive: growth inhibition [1] -2.99% | growth inhibition [2] -7.61% | viability increase [3] 0.05% | viability [4] 104% | viability [5] 94.6% | inhibition [6] 1.19% | RAM network inhibition [7] 6.25%

Cc1cc(C)n(-c2nc3ccccc3nc2Nc2ccc(CC(=O)O)cc2)n1
inactive: growth inhibition [1] 5.73% | growth inhibition [2] -0.88% | viability increase [3] -1.81% | viability [4] 98.8% | viability [5] 95.5% | inhibition [6] -1.14% | RAM network inhibition [7] -2.71%

CC(NC(=O)c1ccc2c(c1)OCO2)C1CCCO1 (configuration not stated)
inactive: growth inhibition [1] -3.77% | growth inhibition [2] 7.33% | viability increase [3] -0.15% | viability [4] 96.8% | viability [5] 94.5% | inhibition [6] 1.44% | RAM network inhibition [7] -0.53%

CCOc1ccc(C2CC(=O)NC(SCC(=O)OC)=C2C#N)cc1 (configuration not stated)
inactive: growth inhibition [1] 3.64% | growth inhibition [2] 6.22% | viability increase [3] 2.65% | viability [4] 102% | viability [5] 105% | inhibition [6] 1.87% | RAM network inhibition [7] 1.2%

Cn1nnnc1SCc1ccc(F)cc1
inactive: growth inhibition [1] -3.69% | growth inhibition [2] -4.48% | viability increase [3] -0.09% | viability [4] 98.1% | viability [5] 108% | inhibition [6] 1.25% | RAM network inhibition [7] 2.61%

COc1ccc(-c2nnc(SCC(=O)Nc3cc(F)ccc3C)o2)cc1
inactive: growth inhibition [1] -4.83% | growth inhibition [2] 4.39% | viability increase [3] 1.69% | viability [4] 101% | viability [5] 97.6% | inhibition [6] 2.44% | RAM network inhibition [7] 0.58%

CC1=Nc2ccc(C)cc2N(Cc2ccccc2)C(=O)C1
inactive: growth inhibition [1] -10.2% | growth inhibition [2] -5.19% | viability increase [3] 0.47% | viability [4] 101% | viability [5] 93.8% | inhibition [6] 0.545% | RAM network inhibition [7] 2.83%

COCCNC(=O)C1c2cc(OC)c(OC)cc2C(=O)N(C)C1c1cccnc1 (configuration not stated)
inactive: growth inhibition [1] -5.99% | growth inhibition [2] -8.46% | viability increase [3] 0.41% | viability [4] 91.3% | viability [5] 92% | inhibition [6] -0.34% | RAM network inhibition [7] 5.06%

Cc1noc(C)c1S(=O)(=O)N(CC(=O)NCc1ccc(Cl)cc1)c1ccc2c(c1)OCO2
inactive: growth inhibition [1] -13.6% | growth inhibition [2] -7.5% | viability increase [3] -3.36% | viability [4] 104% | viability [5] 97.9% | inhibition [6] 2.81% | RAM network inhibition [7] 1%

COc1cc(C(=O)Oc2ccccc2N)cc(OC)c1OC
inactive: growth inhibition [1] -19.6% | growth inhibition [2] 11.3% | viability increase [3] -2.84% | viability [4] 102% | viability [5] 96% | inhibition [6] -0.31% | RAM network inhibition [7] 1.19%

Cc1ccc(S(=O)(=O)N2C3C=CC(C3)C2C(=O)O)cc1 (configuration not stated)
inactive: growth inhibition [1] 3.23% | growth inhibition [2] -3.31% | viability increase [3] -0.3% | viability [4] 94.3% | viability [5] 99.9% | inhibition [6] 0.08% | RAM network inhibition [7] 1.2%

Cn1c(NC(=O)CCc2ccccc2)cc(=O)n(C)c1=O
inactive: growth inhibition [1] -8.68% | growth inhibition [2] -8.72% | viability increase [3] -3.77% | viability [4] 102% | viability [5] 96.9% | inhibition [6] 0.855% | RAM network inhibition [7] -0.05%
